Laboratory results reported in ChEMBL document CHEMBL5385965, “Discovery of novel positive allosteric modulators targeting GluN1/2A NMDARs as anti-stroke therapeutic agents” (RSC Med Chem, 2024).
Calls of active or inactive are those of the source. The calls are words filed in the database; no cut-off is given here.

Key:
PC-12 [1] = assay: Neuroprotective activity against glutamate-induced excitotoxicity in rat PC12 cells assessed as cell viability at 0.1 uM preincubated for 4 hrs followed by glutamate treatment for 24 hrs by CCK8 assay (reference value: 44.89 +/- 2.08 %); assay type: functional; conditions: time 28 hrs, read-out: Activity
PC-12 [2] = assay: Neuroprotective activity against glutamate-induced excitotoxicity in rat PC12 cells assessed as cell viability at 10 uM preincubated for 4 hrs followed by glutamate treatment for 24 hrs by CCK8 assay (reference value: 43.75 +/- 2.04 %); assay type: functional; conditions: time 28 hrs, read-out: Activity
PC-12 [3] = assay: Neuroprotective activity against glutamate-induced excitotoxicity in rat PC12 cells assessed as cell viability at 1 uM preincubated for 4 hrs followed by glutamate treatment for 24 hrs by CCK8 assay (reference value: 43.19 +/- 2.98 %); assay type: functional; conditions: time 28 hrs, read-out: Activity
[4] = biological target: T1, Glutamate NMDA receptor; GRIN1/GRIN2B (Homo sapiens) (UniProt Q05586+Q13224); assay: Positive allosteric modulation of GluN1/N2B (unknown origin) transfected in HEK293 cells assessed as potentiation of Glu/Gly-induced calcium influx by Cal-520 AM dye based assay; assay type: cell-based
Method in brief: (§1)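 HEK293 cells were co-transfected 1:1 with GluN1 plus GluN2A or GluN2B at 90% confluence and seeded 40 000/well on poly-D-lysine plates overnight. Cells were loaded with Cal-520 AM for 1.5 h at 37 °C, and compounds were tested at 10 μM. Responses to Glu (2 mM)/Gly (100 μM) were recorded in HEPES-buffered Tyrode's (pH 7.2) at Ex 485/Em 515 nm every 1.6 s, expressed as area under the FMAX/F0 curve.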

HT-22 [5] = assay: Neuroprotective activity against glutamate-induced excitotoxicity in mouse HT-22 cells assessed as cell viability at 1 uM preincubated for 4 hrs followed by glutamate treatment for 24 hrs by CCK8 assay (reference value: 35.56 +/- 2.12 %); assay type: functional; conditions: time 28 hrs, read-out: Activity
HT-22 [6] = assay: Neuroprotective activity against glutamate-induced excitotoxicity in mouse HT-22 cells assessed as cell viability at 10 uM preincubated for 4 hrs followed by glutamate treatment for 24 hrs by CCK8 assay (reference value: 34.80 +/- 4.02 %); assay type: functional; conditions: time 28 hrs, read-out: Activity
HT-22 [7] = assay: Neuroprotective activity against glutamate-induced excitotoxicity in mouse HT-22 cells assessed as cell viability at 0.1 uM preincubated for 4 hrs followed by glutamate treatment for 24 hrs by CCK8 assay (reference value: 30.31 +/- 2.02 %); assay type: functional; conditions: time 28 hrs, read-out: Activity
[8] = Cytotoxicity against rat PC12 cells assessed as cell viability at 10 uM incubated for 4 hrs by CCK8 assay relative to control; assay type: toxicity, cell-based, PC-12; conditions: read-out: Activity
Mus musculus [9] = assay: Neuroprotective activity against tMCAO-reperfusion induced nerve injury in C57BL/6 mouse model assessed as reduction in volume of ischemia cerebral infarction at 5 mg/kg, ip measured after 22 hrs by TTC staining based analysis relative to control; assay type: functional; set-up: scale not given: the % may be the effect or the level left
Mus musculus [10] = assay: Neuroprotective activity against tMCAO-reperfusion induced nerve injury in C57BL/6 mouse model assessed as reduction in volume of ischemia cerebral infarction at 10 mg/kg, ip measured after 22 hrs by TTC staining based analysis (reference value: 130.60 +/- 9.93 mm3); assay type: functional
Mus musculus [11] = assay: Neuroprotective activity against tMCAO-reperfusion induced nerve injury in C57BL/6 mouse model assessed as reduction in volume of ischemia cerebral infarction at 5 mg/kg, ip measured after 22 hrs by TTC staining based analysis (reference value: 130.60 +/- 9.93 mm3); assay type: functional
Mus musculus [12] = assay: Neuroprotective activity against tMCAO-reperfusion induced nerve injury in C57BL/6 mouse model assessed as reduction in volume of ischemia cerebral infarction at 10 mg/kg, ip measured after 22 hrs by TTC staining based analysis relative to control; assay type: functional; set-up: scale not given: the % may be the effect or the level left
Mus musculus [13] = assay: Neuroprotective activity against tMCAO-reperfusion induced nerve injury in C57BL/6 mouse model assessed as recovery of neurological deficit score at 5 to 10 mg/kg, ip measured after 22 hrs; assay type: functional, organism-based; conditions: dose 5-10 mg/kg
Method in brief: (§2)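 Male C57BL/6 mice (6–8 weeks, 18–22 g) were randomized and given 1, 5 or 10 mg/kg i.p. in 5% DMSO, 20% PEG300, 5% Tween-80 in saline. Under isoflurane, the left MCA was occluded with a nylon monofilament for 1.5 h, then reperfused, with body temperature held at 37 °C. Neurological scores were taken after tMCAO. n=6, mean ± SD, one-way ANOVA with Dunnett's test vs vehicle.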

[14] = biological target: Glutamate NMDA receptor; GRIN1/GRIN2A (Homo sapiens) (UniProt Q05586+Q12879); assay: Positive allosteric modulation of GluN1/N2A (unknown origin) transfected in HEK293 cells assessed as potentiation of Glu/Gly-induced calcium influx by Cal-520 AM dye based assay; assay type: cell-based; conditions: filed as positive allosteric modulator; method in brief: as §1
[15] = biological target: Glutamate NMDA receptor; GRIN1/GRIN2A/GRIN2B (Homo sapiens) (UniProt Q05586+Q12879+Q13224); assay: Positive allosteric modulation of GluN1/N2A/N2B (unknown origin) transfected in HEK293 cells assessed as potentiation of Glu/Gly-induced calcium influx by Cal-520 AM dye based assay; assay type: cell-based
[16] = biological target: T1, Glutamate NMDA receptor; GRIN1/GRIN2B (Homo sapiens); assay: […] of GluN1/N2B (unknown origin) transfected in HEK293 cells assessed as potentiation of Glu/Gly-induced calcium influx by Cal-520 AM dye based assay; assay type: cell-based; method in brief: as §1
Mus musculus [17] = assay: Neuroprotective activity against tMCAO-reperfusion induced nerve injury in C57BL/6 mouse model assessed as recovery of neurological deficit score at 10 mg/kg, ip measured after 22 hrs; assay type: functional, organism-based; method in brief: as §2

SMILES | viability at 0.1 µM (PC-12 [1]) [%] | viability at 10 µM (PC-12 [2]) [%] | viability at 1 µM (PC-12 [3]) [%] | Activity [4] | viability at 1 µM (HT-22 [5]) [%] | viability at 10 µM (HT-22 [6]) [%] | viability at 0.1 µM (HT-22 [7]) [%] | viability at 4 h, 10 µM [8] [%] | also measured
COc1cc(/C=C/C(=O)NCC(O)c2ccc(O)cc2)ccc1O (configuration not stated) | 64.2 | 62.8 | 66.5 | inactive | 77.6 | 39.6 | 42.7 | 96.6 | –
COc1cc(OC/C=C(\C)CCC=C(C)C)c2ccc(=O)oc2c1 | 67.4 | 70.1 | 69 | inactive | 69 | 41.4 | 34.9 | 74.7 | –
COc1ccc(C(O)CNC(=O)/C=C/c2ccccc2)cc1 (configuration not stated) | – | – | – | inactive | – | – | – | – | Activity (Mus musculus [9]): 30.68%; Activity (Mus musculus [10]): 74.83 mm3; Activity (Mus musculus [11]): 90.53 mm3; Activity (Mus musculus [12]): 42.7%; Activity (Mus musculus [13]): Active; Activity [14]: Dose-Dependent Effect; Activity [15]: inactive
C=CCc1ccc(O)c(-c2ccc(O)c(CC=C)c2)c1 | – | – | – | inactive | – | – | – | – | Activity [16]: Active
CC(C)=CCC/C(C)=C/COc1c2ccoc2cc2oc(=O)ccc12 | – | – | – | inactive | – | – | – | – | –
CC(C)=CCC/C(C)=C/COc1ccc2ccc(=O)oc2c1 | – | – | – | inactive | – | – | – | – | –
CC(Cc1ccc(O)c(O)c1)C(C)Cc1ccc(O)c(O)c1 (configuration not stated) | – | – | – | inactive | – | – | – | – | –
CCCCCCC/C=C/C(=O)CCc1ccc(O)c(OC)c1 | – | – | – | inactive | – | – | – | – | –
CCN(CC)CCCC(C)Nc1ccnc2cc(Cl)ccc12 (configuration not stated) | – | – | – | inactive | – | – | – | – | –
COc1cc(/C=C/C(=O)NCCc2ccc(O)cc2)cc(OC)c1O | – | – | – | inactive | – | – | – | – | –
COc1cc(/C=C/C(=O)NCCc2ccc(O)cc2)ccc1O | – | – | – | inactive | – | – | – | – | –
COc1cc(C(=O)OCCCCNC(=N)N)cc(OC)c1O | – | – | – | inactive | – | – | – | – | –
C[C@H](CCc1ccc(O)cc1)NCCc1ccc(O)c(O)c1 | – | – | – | inactive | – | – | – | – | –
O=C(/C=C/c1ccc(O)c(O)c1)OC(Cc1ccc(O)c(O)c1)C(=O)O (configuration not stated) | – | – | – | inactive | – | – | – | – | –
O=C(CCCCc1ccc2c(c1)OCO2)N1CCCCC1 | – | – | – | inactive | – | – | – | – | –
O=C(CCc1ccccc1)C[C@@H](O)/C=C/c1ccccc1 | – | – | – | inactive | – | – | – | – | –
C=CCN1C[C@H](C(=O)N(CCCN(C)C)C(=O)NCC)C[C@@H]2c3cccc4[nH]cc(c34)C[C@H]21 [CABERGOLINE] | 63.9 | 87.5 | 68.2 | inactive | 73.8 | 37.4 | 37.7 | 94.8 | –
COc1cc(CNC(=O)CCCCCCC(C)C)ccc1O [DIHYDROCAPSAICIN] | 66.1 | 102 | 76.1 | inactive | 95.4 | 43.3 | 32.6 | 104 | –
CC1=NN(c2ccccc2)C(=O)C1 [EDARAVONE] | – | – | – | – | – | – | – | – | Activity (Mus musculus [10]): 68.04 mm3; Activity (Mus musculus [17]): Active
COc1cc(CCC(=O)CC(O)CCc2ccc(O)c(OC)c2)ccc1O (configuration not stated) [HEXAHYDROCURCUMIN] | 66 | 66.5 | 52.4 | inactive | 103 | 42.9 | 41.4 | 73.3 | Activity [14]: Active
COC(=O)[C@@H](Cc1ccc(O)c(O)c1)OC(=O)/C=C/c1ccc(O)c(O)c1 [METHYL ROSMARINATE] | 74.1 | 53.6 | 75.2 | inactive | 80.4 | 25.6 | 46.3 | 69.6 | –
O=C(/C=C/C=C/c1ccc2c(c1)OCO2)N1CCCCC1 [PIPERINE] | 66.2 | 35.2 | 57.3 | inactive | 87.8 | 24.5 | 36.5 | 98.3 | –
COCCCOc1ccnc(C[S+]([O-])c2nc3ccccc3[nH]2)c1C (configuration not stated) [RABEPRAZOLE] | 64.7 | 60.9 | 66.7 | inactive | 76.5 | 16 | 39.9 | 93.2 | –
N[C@@H](CC(=O)N1CCn2c(nnc2C(F)(F)F)C1)Cc1cc(F)c(F)cc1F [SITAGLIPTIN] | 62.6 | 77.8 | 69.5 | inactive | 71 | 52.4 | 24.8 | 95.5 | –
